Measurements taken from ChEMBL document CHEMBL1149778, “Synthesis of some novel 2,4-disubstituted thiazoles as possible antimicrobial agents” (2008).
In brackets after ≈: the same amount, converted by molar mass.

Legend:
Bacillus subtilis [1] = assay: Antibacterial activity against Bacillus subtilis assessed as zone of inhibition after 16 to 18 hrs by serial plate dilution method; format: functional
Summary of the method: (§1)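 Agar well diffusion: 20 ml agar per dish seeded with bacterial suspension, excess decanted, dishes held 1 h at 37 °C. Wells punched, compounds in DMSO added at their MIC levels, DMSO wells as control. Zone of inhibition measured.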

Staphylococcus aureus [2] = assay: Antibacterial activity against Staphylococcus aureus ATTC 25923 after 16 to 18 hrs by serial plate dilution method; format: functional
Summary of the method: (§2)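 MIC by broth serial dilution: compound serially diluted in Mueller-Hinton broth, tubes adjusted to […] with phosphate buffer. Standardized bacterial suspension inoculated, incubated 16-18 h at 37 °C. MIC read as the lowest concentration with no visible growth.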

Talaromyces marneffei [3] = assay: Antifungal activity against Penicillium marneffei by serial plate dilution method; format: functional
Aspergillus flavus [4] = assay: Antifungal activity against Aspergillus flavus NCIM No.524 by serial plate dilution method; format: functional
Pseudomonas aeruginosa [5] = assay: Antibacterial activity against Pseudomonas aeruginosa ATTC 27853 after 16 to 18 hrs by serial plate dilution method; format: functional; settings: ATCC27853; summary of the method: as §2
[6] = test system: Trichophyton mentagrophytes; assay: Antifungal activity against Trichophyton mentagrophytes by serial plate dilution method; format: functional
Pseudomonas aeruginosa [7] = assay: Antibacterial activity against Pseudomonas aeruginosa ATTC 27853 assessed as zone of inhibition after 16 to 18 hrs by serial plate dilution method; format: functional, ATCC27853; summary of the method: as §1
Escherichia coli [8] = assay: Antibacterial activity against Escherichia coli ATTC 25922 assessed as zone of inhibition after 16 to 18 hrs by serial plate dilution method; format: functional, ATCC25922; summary of the method: as §1
Escherichia coli [9] = assay: Antibacterial activity against Escherichia coli ATTC 25922 after 16 to 18 hrs by serial plate dilution method; format: functional; settings: ATCC25922; summary of the method: as §2
Talaromyces marneffei [10] = assay: Antifungal activity against Penicillium marneffei assessed as zone of inhibition by serial plate dilution method; format: functional
Summary of the method: (§3)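 Sabouraud agar (peptone, D-glucose, agar; pH 5.7), 20 ml per dish, lawned with a saline spore suspension from a loopful of fungus. Excess decanted, plates dried 1 h at 37 °C. Wells punched and compounds in DMSO added, DMSO as control. Triplicate plates, 37 °C for 3-4 days; inhibition-zone diameter measured.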

[11] = test system: Trichophyton mentagrophytes; assay: Antifungal activity against Trichophyton mentagrophytes assessed as zone of inhibition by serial plate dilution method; format: functional; summary of the method: as §3
Bacillus subtilis [12] = assay: Antibacterial activity against Bacillus subtilis after 16 to 18 hrs by serial plate dilution method; format: functional; summary of the method: as §2
Aspergillus fumigatus [13] = assay: Antifungal activity against Aspergillus fumigatus NCIM No.902 by serial plate dilution method; format: functional
Aspergillus fumigatus [14] = assay: Antifungal activity against Aspergillus fumigatus NCIM No.902 assessed as zone of inhibition by serial plate dilution method; format: functional; summary of the method: as §3
Aspergillus flavus [15] = assay: Antifungal activity against Aspergillus flavus NCIM No.524 assessed as zone of inhibition by serial plate dilution method; format: functional; summary of the method: as §3
Staphylococcus aureus [16] = assay: Antibacterial activity against Staphylococcus aureus ATTC 25923 assessed as zone of inhibition after 16 to 18 hrs by serial plate dilution method; format: functional; summary of the method: as §1

Row | SMILES | MIC (Staphylococcus aureus [2]) [µg/mL] | MIC (Talaromyces marneffei [3]) [µg/mL] | MIC (Aspergillus flavus [4]) [µg/mL] | MIC (Pseudomonas aeruginosa [5]) [µg/mL] | MIC [6] [µg/mL] | MIC (Escherichia coli [9]) [µg/mL] | MIC (Bacillus subtilis [12]) [µg/mL] | MIC (Aspergillus fumigatus [13]) [µg/mL] | inhibition zone (IZ) (Bacillus subtilis [1]) [mm] | inhibition zone (IZ) (Pseudomonas aeruginosa [7]) [mm] | inhibition zone (IZ) (Escherichia coli [8]) [mm] | inhibition zone (IZ) (Talaromyces marneffei [10]) [mm] | inhibition zone (IZ) [11] [mm] | inhibition zone (IZ) (Aspergillus fumigatus [14]) [mm] | inhibition zone (IZ) (Aspergillus flavus [15]) [mm] | inhibition zone (IZ) (Staphylococcus aureus [16]) [mm]
1 | CN1CCN(Cc2csc(-c3cc(Cl)cc(Cl)c3Cl)n2)CC1 | 6.25 (≈ 16.6 µM) | 25 (≈ 66.4 µM) | 25 (≈ 66.4 µM) | 6.25 (≈ 16.6 µM) | 6.25 (≈ 16.6 µM) | 6.25 (≈ 16.6 µM) | 6.25 (≈ 16.6 µM) | 6.25 (≈ 16.6 µM) | 16 | 16 | 16 | <10 | 16 | 16 | <10 | 16
2 | Clc1ccc(-c2csc(N/N=C/c3cc(Cl)cc(Cl)c3Cl)n2)cc1 | 25 (≈ 59.9 µM) | 12.5 (≈ 30 µM) | 12.5 (≈ 30 µM) | 25 (≈ 59.9 µM) | 12.5 (≈ 30 µM) | 12.5 (≈ 30 µM) | 25 (≈ 59.9 µM) | 12.5 (≈ 30 µM) | <10 | <10 | 11 | 11 | 11 | 11 | 11 | <10
3 | Clc1cc(Cl)c(Cl)c(-c2nc(CN3CCOCC3)cs2)c1 | 12.5 (≈ 34.4 µM) | 12.5 (≈ 34.4 µM) | 25 (≈ 68.7 µM) | 25 (≈ 68.7 µM) | 25 (≈ 68.7 µM) | 12.5 (≈ 34.4 µM) | 12.5 (≈ 34.4 µM) | 25 (≈ 68.7 µM) | 11 | <10 | 11 | 11 | <10 | <10 | <10 | 11
4 | O=[N+]([O-])c1ccc(-c2csc(N/N=C/c3cc(Cl)cc(Cl)c3Cl)n2)cc1 | 6.25 (≈ 14.6 µM) | 25 (≈ 58.5 µM) | 25 (≈ 58.5 µM) | 25 (≈ 58.5 µM) | 25 (≈ 58.5 µM) | 25 (≈ 58.5 µM) | 6.25 (≈ 14.6 µM) | 25 (≈ 58.5 µM) | 16 | <10 | <10 | <10 | <10 | <10 | <10 | 16

More lines, in order of falling MIC (Staphylococcus aureus [2]), values ahead:

Row | MIC (Staphylococcus aureus [2]) [µg/mL] | MIC (Talaromyces marneffei [3]) [µg/mL] | MIC (Aspergillus flavus [4]) [µg/mL] | MIC (Pseudomonas aeruginosa [5]) [µg/mL] | MIC [6] [µg/mL] | MIC (Escherichia coli [9]) [µg/mL] | MIC (Bacillus subtilis [12]) [µg/mL] | MIC (Aspergillus fumigatus [13]) [µg/mL] | SMILES | inhibition zone (IZ) (Bacillus subtilis [1]) [mm] | inhibition zone (IZ) (Pseudomonas aeruginosa [7]) [mm] | inhibition zone (IZ) (Escherichia coli [8]) [mm] | inhibition zone (IZ) (Talaromyces marneffei [10]) [mm] | inhibition zone (IZ) [11] [mm] | inhibition zone (IZ) (Aspergillus fumigatus [14]) [mm] | inhibition zone (IZ) (Aspergillus flavus [15]) [mm] | inhibition zone (IZ) (Staphylococcus aureus [16]) [mm]
5 | 6.25 (≈ 17.3 µM) | 25 (≈ 69.1 µM) | 25 (≈ 69.1 µM) | 12.5 (≈ 34.6 µM) | 25 (≈ 69.1 µM) | 25 (≈ 69.1 µM) | 6.25 (≈ 17.3 µM) | 25 (≈ 69.1 µM) | Clc1cc(Cl)c(Cl)c(-c2nc(CN3CCCCC3)cs2)c1 | 16 | 11 | <10 | <10 | <10 | <10 | <10 | 16
6 | 6.25 (≈ 14.6 µM) | 25 (≈ 58.3 µM) | 25 (≈ 58.3 µM) | 6.25 (≈ 14.6 µM) | 6.25 (≈ 14.6 µM) | 6.25 (≈ 14.6 µM) | 6.25 (≈ 14.6 µM) | 6.25 (≈ 14.6 µM) | CSc1ccc(-c2csc(N/N=C/c3cc(Cl)cc(Cl)c3Cl)n2)cc1 | 16 | 16 | 16 | <10 | 16 | 16 | <10 | 16
